The values below come from ChEMBL document CHEMBL4680097 (J Med Chem, 2016).

Test [1] concerns HCT-116. The experiment in a line: Growth inhibition of human HCT-116 cells incubated for 96 hrs by MTS assay. Format: functional.
Test [2] deals with Panel NCI-60 (60 carcinoma cell lines). The experiment in a line: Growth inhibition of human NCI-60 cells at 10 uM. The settings on record: read-out: GI. Format: functional. The procedure, abridged:
(§1)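 NCI-60 human tumour cell line panel; initial single-dose screen at 10 μM, growth inhibition reported per cell line.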

The target in test [3] is T1, Histone deacetylase (Homo sapiens) (UniProt Q13547+O15379+Q9UBN7+Q92769+Q9UQL6+Q8WUI4+Q9BY41+Q96DB2+P56524+Q9UKV0+Q969S8). Kind of test: Inhibition of HDAC in human HCT-116 cells assessed increase in global histone H3 lysine 9 acetylation at 10 nM incubated for 24 hrs by Western blot analysis. Format: cell-based. The method, boiled down: (§2)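 HCT116 cells exposed 24 h at 10 nM, 100 nM or 1 μM; global histone H3 lysine 9 acetylation detected by Western blot.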

Test [4] deals with T2, Histone deacetylase 1 (Homo sapiens, UniProt Q13547). Kind of test: Inhibition of recombinant HDAC1 (unknown origin) incubated for 15 mins before substrate addition and measured after 30 to 45 mins by HDAC-Glo substrate. The procedure, abridged: (§3)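 HDAC isoforms captured from HeLa cell lysate with plate-bound isoform-specific antibodies (lysate 100 µg/mL for HDAC1/2, 1 mg/mL for HDAC3/6); inhibitor in DMSO preincubated 15 min at room temperature, then HDAC-Glo substrate/developer 30–45 min; luminescence, background-corrected against no-antibody wells; % activity vs DMSO control; at least two independent trials, mean ± standard error. Concentrations are final.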
T2 sequence (Q13547 whole entry, canonical isoform): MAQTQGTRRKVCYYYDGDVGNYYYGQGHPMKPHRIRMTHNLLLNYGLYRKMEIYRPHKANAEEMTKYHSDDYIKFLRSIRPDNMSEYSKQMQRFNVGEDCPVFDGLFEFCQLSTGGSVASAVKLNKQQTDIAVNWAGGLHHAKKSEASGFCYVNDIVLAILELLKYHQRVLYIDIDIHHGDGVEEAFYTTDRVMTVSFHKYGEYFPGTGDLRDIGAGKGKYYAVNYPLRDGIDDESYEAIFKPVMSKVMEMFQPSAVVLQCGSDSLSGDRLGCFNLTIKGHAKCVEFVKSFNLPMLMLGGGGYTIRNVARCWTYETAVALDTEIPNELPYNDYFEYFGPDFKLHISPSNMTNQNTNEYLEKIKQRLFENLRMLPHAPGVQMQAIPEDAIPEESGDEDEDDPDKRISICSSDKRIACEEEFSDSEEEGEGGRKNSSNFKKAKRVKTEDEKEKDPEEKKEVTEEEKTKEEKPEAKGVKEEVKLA

The target in test [5] is T3, Histone deacetylase 2 (Homo sapiens, UniProt Q92769). Kind of test: Inhibition of recombinant HDAC2 (unknown origin)incubated for 15 mins before substrate addition and measured after 30 to 45 mins by HDAC-Glo substrate. The method, boiled down: as §3
T3 sequence (Q92769 whole entry): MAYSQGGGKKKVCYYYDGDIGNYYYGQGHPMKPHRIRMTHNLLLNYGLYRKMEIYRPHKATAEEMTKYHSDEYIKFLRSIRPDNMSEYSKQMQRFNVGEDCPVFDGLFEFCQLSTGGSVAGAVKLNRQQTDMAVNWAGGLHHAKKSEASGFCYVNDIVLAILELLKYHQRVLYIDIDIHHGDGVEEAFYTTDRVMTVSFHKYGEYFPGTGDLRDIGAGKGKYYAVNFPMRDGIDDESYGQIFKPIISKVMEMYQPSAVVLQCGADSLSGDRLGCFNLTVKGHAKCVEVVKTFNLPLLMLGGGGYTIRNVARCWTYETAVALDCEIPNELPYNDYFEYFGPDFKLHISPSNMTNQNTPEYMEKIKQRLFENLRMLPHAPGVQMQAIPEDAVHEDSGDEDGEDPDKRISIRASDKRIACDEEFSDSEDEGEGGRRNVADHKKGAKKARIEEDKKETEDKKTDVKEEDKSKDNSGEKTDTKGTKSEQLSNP
Test [6] relates to Panel NCI-60 (60 carcinoma cell lines). Kind of test: Growth inhibition of human NCI-60 cells assessed as cell growth at 10 uM. As to conditions: read-out: Activity. Format: functional. The procedure, abridged:
as §1

The target in test [7] is T2, Histone deacetylase 1. Kind of test: Inhibition of recombinant HDAC1 (unknown origin) at 250 nM incubated for 15 mins before substrate addition and measured after 30 to 45 mins by HDAC-Glo substrate. The method, boiled down: as §3
Test [8] concerns the target T3, Histone deacetylase 2. Kind of test: Inhibition of recombinant HDAC2 (unknown origin) at 250 nM incubated for 15 mins before substrate addition and measured after 30 to 45 mins by HDAC-Glo substrate. The method, boiled down:
as §3

For test [9], the target named is T4, Histone deacetylase 3 (Homo sapiens, UniProt O15379). Kind of test: Inhibition of recombinant HDAC3 (unknown origin) at 250 nM incubated for 15 mins before substrate addition and measured after 30 to 45 mins by HDAC-Glo substrate. The method, boiled down: as §3
T4 sequence (O15379 whole entry): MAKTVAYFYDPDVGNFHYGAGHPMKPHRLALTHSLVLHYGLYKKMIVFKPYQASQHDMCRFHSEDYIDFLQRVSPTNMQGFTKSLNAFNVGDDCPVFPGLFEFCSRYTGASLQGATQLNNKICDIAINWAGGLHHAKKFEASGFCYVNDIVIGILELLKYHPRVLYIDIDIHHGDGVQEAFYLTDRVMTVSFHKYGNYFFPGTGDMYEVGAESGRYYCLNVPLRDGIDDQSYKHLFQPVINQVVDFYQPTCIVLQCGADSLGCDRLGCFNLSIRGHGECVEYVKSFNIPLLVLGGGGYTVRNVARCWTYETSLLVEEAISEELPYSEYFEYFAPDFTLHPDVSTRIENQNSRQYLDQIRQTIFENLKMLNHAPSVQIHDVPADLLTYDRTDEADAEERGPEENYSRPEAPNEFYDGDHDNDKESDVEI
The target in test [10] is T1, Histone deacetylase (Homo sapiens). Kind of test: Inhibition of HDAC in human HCT-116 cells assessed increase in global histone H3 lysine 9 acetylation at 100 nM incubated for 24 hrs by Western blot analysis. Format: cell-based. The procedure, abridged:
as §2

Test [11] deals with T2, Histone deacetylase 1. The experiment in a line: Inhibition of recombinant HDAC1 (unknown origin) at 2 uM incubated for 15 mins before substrate addition and measured after 30 to 45 mins by HDAC-Glo substrate. The procedure, abridged:
as §3

The target in test [12] is T3, Histone deacetylase 2. The experiment in a line: Inhibition of recombinant HDAC2 (unknown origin) at 2 uM incubated for 15 mins before substrate addition and measured after 30 to 45 mins by HDAC-Glo substrate. The method, boiled down:
as §3

For test [13], the target named is T4, Histone deacetylase 3. Kind of test: Inhibition of recombinant HDAC3 (unknown origin) at 2 uM incubated for 15 mins before substrate addition and measured after 30 to 45 mins by HDAC-Glo substrate. The method, boiled down:
as §3

The target in test [14] is T4, Histone deacetylase 3. The experiment in a line: Inhibition of recombinant HDAC3 (unknown origin)incubated for 15 mins before substrate addition and measured after 30 to 45 mins by HDAC-Glo substrate. The method, boiled down:
as §3

For test [15], the species on record is Homo sapiens. The experiment in a line: Selectivity index, ratio of IC50 for recombinant HDAC6 (unknown origin) to IC50 for recombinant HDAC1 (unknown origin).
For test [16], the species on record is Homo sapiens. The experiment in a line: Selectivity index, ratio of IC50 for recombinant HDAC6 (unknown origin) to IC50 for recombinant HDAC2 (unknown origin).
The species named for test [17] is Homo sapiens. The experiment in a line: Selectivity index, ratio of IC50 for recombinant HDAC6 (unknown origin) to IC50 for recombinant HDAC3 (unknown origin).
For test [18], the target named is T2, Histone deacetylase 1. The experiment in a line: Inhibition of recombinant HDAC1 (unknown origin) at 1 uM incubated for 15 mins before substrate addition and measured after 30 to 45 mins by HDAC-Glo substrate. The procedure, abridged:
as §3

Test [19] addresses T3, Histone deacetylase 2. Kind of test: Inhibition of recombinant HDAC2 (unknown origin) at 1 uM incubated for 15 mins before substrate addition and measured after 30 to 45 mins by HDAC-Glo substrate. The procedure, abridged:
as §3

Test [20] concerns the target T4, Histone deacetylase 3. The experiment in a line: Inhibition of recombinant HDAC3 (unknown origin) at 1 uM incubated for 15 mins before substrate addition and measured after 30 to 45 mins by HDAC-Glo substrate. The procedure, abridged:
as §3

The structures appear in SMILES notation. The source made the active and inactive calls. The rule behind the calls is not given here.

On to `CCCCCCCC(=O)SCC/C=C/[C@@H]1CC(=O)NCc2nc(cs2)C2=N[C@@](C)(CS2)C(=O)N[C@@H](C(C)C)C(=O)O1` [LARGAZOLE], for which, in [1], the GI50 was found to be 65 nM. Moreover, the inhibition of growth at 10 µM in test [2] worked out at 60%. For the same compound, in [3], the “Increase in histone H3K9 acetylation (qualitative call)” value (“Increase in histone H3K9 acetylation” below) was “Active”. Further, the IC50 in [4] was 61 nM; in test [5] it was 64 nM.
For `CCCCCCCC(=O)SCC/C=C/[C@@H]1CC(=O)NCc2cccc(n2)CN(Cc2ccc(Cl)cc2)CC(=O)N[C@@H](C(C)C)C(=O)O1`, the GI50 in test [1] was 2670 nM. Further, the growth at 10 µM in [6] was 1.42%. Moreover, the “Increase in histone H3K9 acetylation” value in test [3] is “Active”. For the same compound, the inhibition entry in [7], in test [8] and in test [9] was “inactive” in each case.
For the compound `CCCCCCCC(=O)SCC/C=C/[C@@H]1CC(=O)NCc2cccc(n2)CN(Cc2ccc(OC)cc2)CC(=O)N[C@@H](C(C)C)C(=O)O1`, halving of growth in test [1] (GI50) required 4250 nM. In addition, in [6], the growth at 10 µM was 5.41%. For the same compound, in test [3], the “Increase in histone H3K9 acetylation” value was “Active”. Also, the inhibition result in [7], in test [8] and in [9] was “inactive” each time.
In turn, `CCCCCCCC(=O)SCC/C=C/[C@@H]1CC(=O)NCCOCCOCC(=O)N[C@@H](C(C)C)C(=O)O1` showed a GI50 in test [1] of 750 nM. The inhibition of growth at 10 µM in test [2] stood at 60%. Besides, in test [6], the growth at 10 µM was determined as 38.6%. Moreover, the inhibition entry in test [10], in [11], in [12] and in [13] was “Active” in each case.
On to `CCCCCCCC(=O)SCC/C=C/[C@@H]1CC(=O)NCc2cccc(n2)CN(C)CC(=O)N[C@@H](C(C)C)C(=O)O1`, for which the GI50 in [1] was found to be 800 nM. Further, the inhibition of growth at 10 µM in test [2] worked out at 60%. In addition, the growth at 10 µM in test [6] amounted to 40.8%. The inhibition entry in [10] was “Active”.
Compound `CCCCCCCC(=O)SCC/C=C/[C@@H]1CC(=O)NCc2cccc(n2)-c2cccc(n2)C(=O)N[C@@H](C(C)C)C(=O)O1` gave a GI50 in [1] of 75 nM. For the same compound, the growth at 10 µM in [6] was -16.2%. The “Increase in histone H3K9 acetylation” value in test [3] is “Active”. In addition, the inhibition result in test [7], in test [8] and in [9] was “Active” in each case. Also, the values for the IC50 in [4], in test [5] and in [14] were 21 nM, 28 nM and 27 nM, respectively. In addition, the values for the Ratio IC50 in test [15], in test [16] and in test [17] were 619, 464 and 481, respectively.
Turning to `CCCCCCCC(=O)SCC/C=C/[C@@H]1CC(=O)NCc2cccc(n2)CN(Cc2cccc3ccccc23)CC(=O)N[C@@H](C(C)C)C(=O)O1`, the GI50 in [1] is > 5000 nM. For the same compound, the growth at 10 µM in [6] amounted to 34.9%. The inhibition entry in [10] was “inactive”. The inhibition entry in test [11], in test [12] and in test [13] was “Active” in each case.
As to `CCCCCCCC(=O)SCC/C=C/[C@@H]1CC(=O)NCc2cccc(n2)CN(Cc2ccccc2)CC(=O)N[C@@H](C(C)C)C(=O)O1`, the GI50 in [1] is > 5000 nM. The growth at 10 µM in test [6] was -4.39%. Moreover, the “Increase in histone H3K9 acetylation” value in [3] was “Active”. For the same compound, the inhibition entry in test [7], in [8] and in [9] was “inactive” in each case.
In test [1], `CCCCCCCC(=O)SCC/C=C/[C@@H]1CC(=O)NCc2cccc(n2)CN(Cc2ccc(C(F)(F)F)cc2)CC(=O)N[C@@H](C(C)C)C(=O)O1` showed a GI50 of 3200 nM. Also, the growth at 10 µM in [6] amounted to 0.43%. Moreover, the “Increase in histone H3K9 acetylation” value in test [3] is “Active”. For the same compound, the inhibition entry in test [18], in test [19] and in test [20] was “inactive” throughout.
